Assay results: ChEMBL document CHEMBL2151029, “Synthesis of N-(5-chloro-6-(quinolin-3-yloxy)pyridin-3-yl)benzenesulfonamide derivatives as non-TZD peroxisome proliferator-activated receptor γ (PPARγ) agonist” (Eur J Med Chem, 2012)

Legend:
[1] = target: T1, Peroxisome proliferator-activated receptor gamma (Mus musculus) (UniProt P37238); assay: Agonist activity at PPARgamma receptor in mouse 3T3-L1 cells assessed as adipogenesis at 20 ug/mL relative to insulin; assay type: functional, cell-based
T1 sequence (whole entry): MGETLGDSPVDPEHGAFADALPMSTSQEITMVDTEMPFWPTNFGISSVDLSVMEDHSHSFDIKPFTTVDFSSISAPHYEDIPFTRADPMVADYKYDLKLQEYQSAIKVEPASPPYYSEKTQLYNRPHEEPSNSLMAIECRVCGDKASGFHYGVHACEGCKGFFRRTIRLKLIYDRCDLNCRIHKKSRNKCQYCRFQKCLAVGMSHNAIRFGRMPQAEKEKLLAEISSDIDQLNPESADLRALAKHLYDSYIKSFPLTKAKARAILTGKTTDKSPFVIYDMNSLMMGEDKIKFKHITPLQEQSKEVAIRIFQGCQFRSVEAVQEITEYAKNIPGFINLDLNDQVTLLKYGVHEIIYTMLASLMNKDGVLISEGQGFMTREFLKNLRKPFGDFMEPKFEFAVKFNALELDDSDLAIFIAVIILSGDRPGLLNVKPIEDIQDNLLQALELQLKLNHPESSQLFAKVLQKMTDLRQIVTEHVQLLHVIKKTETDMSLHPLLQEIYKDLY
Procedure, shortened: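 3T3-L1 cells were treated with compound at 20 µg/ml in the presence of insulin and adipogenesis was measured. The response to a potent PPARγ full agonist at 1 µM was set as 100%. Emax (%) is the maximal adipogenic activity with test compound.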

[2] = target: T2, Peroxisome proliferator-activated receptor gamma (Homo sapiens) (UniProt P37231); assay: Agonist activity at human PPARgamma receptor expressed in HEK293 cells at 10 uM relative to PPARgamma full agonist at 1 uM
T2 sequence (whole entry): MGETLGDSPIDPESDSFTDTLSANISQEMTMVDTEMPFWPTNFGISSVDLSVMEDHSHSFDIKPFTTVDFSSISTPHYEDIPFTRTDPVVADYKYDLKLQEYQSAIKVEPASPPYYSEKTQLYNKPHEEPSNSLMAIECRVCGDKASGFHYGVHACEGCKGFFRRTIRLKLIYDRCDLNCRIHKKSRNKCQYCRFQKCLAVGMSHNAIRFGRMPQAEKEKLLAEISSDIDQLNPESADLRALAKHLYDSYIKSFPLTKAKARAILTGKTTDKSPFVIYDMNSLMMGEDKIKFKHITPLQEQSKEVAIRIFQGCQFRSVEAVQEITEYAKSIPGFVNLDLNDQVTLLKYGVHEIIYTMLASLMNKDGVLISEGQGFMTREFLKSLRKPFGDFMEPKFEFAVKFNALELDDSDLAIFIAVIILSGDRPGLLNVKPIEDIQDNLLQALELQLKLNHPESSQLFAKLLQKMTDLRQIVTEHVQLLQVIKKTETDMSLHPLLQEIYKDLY

[3] = Terminal elimination half life in db/db mouse at 100 mg/kg, po; assay type: ADME, organism-based; parameters: dose 100 mg/kg, route oral; conditions: in vivo, read-out: beta t1/2 (converted)
Procedure, shortened: (§1)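 Female db/db mice received a single 100 mg/kg oral dose as a suspension in 0.5% CMC and Tween 80 (10 mL/kg), n = 4 per time point. Blood was drawn at 0.08 to 8.0 h and plasma was kept at -80 °C. Compound levels were measured by HPLC. Parameters came from non-compartmental analysis: Cmax and Tmax read directly, λz from terminal log-linear regression, T1/2 = 0.693/λz.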

[4] = Drug excretion in db/db mouse assessed as elimination rate constant at 100 mg/kg, po; assay type: ADME, organism-based; parameters: dose 100 mg/kg, route oral; conditions: in vivo; procedure, shortened: as §1
[5] = tested on: Mus musculus; assay: Volume of distribution in db/db mouse at 100 mg/kg, po; assay type: ADME, organism-based; parameters: dose 100 mg/kg, route oral; conditions: in vivo; procedure, shortened: as §1
[6] = Clearance in db/db mouse at 100 mg/kg, po; assay type: ADME, organism-based; parameters: dose 100 mg/kg, route oral; conditions: in vivo; procedure, shortened: as §1
[7] = Cmax in db/db mouse at 100 mg/kg, po; assay type: ADME, organism-based; parameters: dose 100 mg/kg, route oral; conditions: in vivo; procedure, shortened: as §1
[8] = AUC (0 to 8 hrs) in db/db mouse at 100 mg/kg, po; assay type: ADME, organism-based; parameters: time < 8 hr, dose 100 mg/kg, route oral; conditions: plasma; procedure, shortened: as §1
[9] = Tmax in db/db mouse at 100 mg/kg, po; assay type: ADME, organism-based; parameters: dose 100 mg/kg, route oral; conditions: in vivo; procedure, shortened: as §1
[10] = tested on: Mus musculus; assay: Antihyperglycemic activity in db/db mouse assessed as plasma glucose reduction at 50 mg/kg administered BID for 10 days relative to control; assay type: functional; parameters: scale not given: the % may be the effect or the level left
Procedure, shortened: (§2)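 Male db/db mice, 5 to 7 weeks old and bred in-house, were fed a chow diet and dosed b.i.d. for 10 days. Plasma glucose and body weight gain were assessed at the end of the study.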

[11] = tested on: Mus musculus; assay: Toxicity in db/db mouse assessed as body weight gain at 50 mg/kg administered BID relative to control; assay type: organism-based; parameters: dose 50 mg/kg; conditions: in vivo; procedure, shortened: as §2
[12] = tested on: Mus musculus; assay: Antihyperglycemic activity in db/db mouse assessed as plasma glucose reduction at 5 mg/kg administered BID for 10 days relative to control; assay type: functional; parameters: scale not given: the % may be the effect or the level left; procedure, shortened: as §2

| SMILES | Emax [1] [%] | Emax [2] [%] | further results |
| --- | --- | --- | --- |
| O=S(=O)(Nc1cnc(Oc2cnc3ccccc3c2)c(Cl)c1)c1ccc(C(F)(F)F)cc1Cl | 57 | 86 | – |
| Cc1cc(F)ccc1S(=O)(=O)Nc1cnc(Oc2cnc3ccccc3c2)c(Cl)c1 | 73 | 83 | – |
| O=S(=O)(Nc1cnc(Oc2cnc3ccccc3c2)c(Cl)c1)c1ccc(F)c(Cl)c1 | 56 | 28 | – |
| O=S(=O)(Nc1cnc(Oc2cnc3ccccc3c2)c(Cl)c1)c1cccc(F)c1 | 80 | 62 | – |
| Cc1ccc(S(=O)(=O)Nc2cnc(Oc3cnc4ccccc4c3)c(Cl)c2)c(C)c1 | 67 | 31 | – |
| O=S(=O)(Nc1cnc(Oc2cnc3ccccc3c2)c(Cl)c1)c1ccc(F)cc1Cl | 51 | 39 | – |
| Cc1cccc(S(=O)(=O)Nc2cnc(Oc3cnc4ccccc4c3)c(Cl)c2)c1 | 90 | 36 | – |
| Cc1ccccc1S(=O)(=O)Nc1cnc(Oc2cnc3ccccc3c2)c(Cl)c1 | 95 | 43 | – |
| O=S(=O)(Nc1cnc(Oc2cnc3ccccc3c2)c(Cl)c1)c1ccc(F)c(F)c1 | 95 | 86 | half-life [3]: 1.76 h; k el [4]: 0.000108 s⁻¹; Vd [5]: 4.78 L/kg; CL/F [6]: 31.2 mL/min/kg; Cmax [7]: 8330 ng/mL; AUC(0-t) at 8 h [8]: 25400 ng·h/mL; Tmax [9]: 0.5 h |
| O=S(=O)(Nc1cnc(Oc2cnc3ccccc3c2)c(Cl)c1)c1ccc(Cl)c(Cl)c1 | 35 | 56 | – |
| O=S(=O)(Nc1cnc(Oc2cnc3ccccc3c2)c(Cl)c1)c1cccc(C(F)(F)F)c1 | 75 | 50 | – |
| COc1ccc(S(=O)(=O)Nc2cnc(Oc3cnc4ccccc4c3)c(Cl)c2)cc1OC | 60 | 93 | half-life [3]: 2.99 h; k el [4]: 6.39e-05 s⁻¹; Vd [5]: 1.23 L/kg; Activity [10]: 40%; Activity [11]: 9%; CL/F [6]: 4.67 mL/min/kg; Cmax [7]: 33900 ng/mL; AUC(0-t) at 8 h [8]: 146000 ng·h/mL; Tmax [9]: 0.25 h |
| CN(CCOc1ccc(CC2SC(=O)NC2=O)cc1)c1ccccn1 (stereo not given) [ROSIGLITAZONE] | – | – | Activity [12]: 52% |
| COc1ccc(OC)c(S(=O)(=O)Nc2cnc(Oc3cnc4ccccc4c3)c(Cl)c2)c1 | 54 | 71 | – |
| O=S(=O)(Nc1cnc(Oc2cnc3ccccc3c2)c(Cl)c1)c1ccc(F)cc1F | 56 | 32 | – |
